# Results: ChEMBL document CHEMBL5724801, “EUbOPEN Chemogenomics Library - Multiplex” (2024)
# Values joined by “and” are separate entries in the source; they are usually repeats but may differ in a detail not shown here. Equal entries are not always repeated.
# System: Fibroblast
# Test: Multiplex assay against human fibroblast
# Assay type: toxicity, cell-based
# Settings: 12 h, 1 µM, compound concentration 1 uM
# In short: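 Values for tubulin, mitochondrial-mass and membrane-permeability phenotypes are per cents of cells with healthy nuclei. These cells were identified by CellPathfinder machine-learning gating of live cells that had been stained at seeding with Hoechst33342, BioTracker Green Microtubule Cytoskeleton Dye, MitoTracker Red and Annexin V Alexa Fluor 680 and imaged on a CQ1 microscope at 37°C and 5% CO2 after compound addition. The gating first set Hoechst high-intensity objects apart from normal cells, then split normal cells into healthy, pyknosed or fragmented nuclei, and pyknosed cells into mitotic or apoptotic.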
Compound,Population Apoptotic (%),Population Fragmented Nuclei (%),Population Healthy Nuclei (%),Population Hoechst High Intensity Objects (%),Population Membrane Permeable-Phenotype (%),Population Mitochondria Different-Phenotype (%),Population Mitotic Cells (%),Population Normal (%),Population Tubulin-Different-Phenotype (%),Total Cell Count
C=CCN1C[C@H](C(=O)N(CCCN(C)C)C(=O)NCC)C[C@@H]2c3cccc4[nH]cc(c34)C[C@H]21 [CABERGOLINE],69% and 35%,13% and 20%,78% and 46%,6%,0% and 4%,2% and 1%,30% and 64%,93%,26% and 25%,186 and 144
O=C(O)CCC/C=C\CC1C(O)CC(O)C1/C=C/C(O)COc1cccc(Cl)c1 (stereo not given) [CLOPROSTENOL],41% and 20%,15% and 22%,68% and 52%,0% and 2%,0% and 8%,2%,58% and 80%,100% and 97%,22% and 52%,153 and 141
Cc1cc(C(C#N)c2ccc(Cl)cc2)c(Cl)cc1NC(=O)c1cc(I)cc(I)c1O (stereo not given) [CLOSANTEL],,11% and 4.88%,69% and 80%,0%,3.62% and 2.44%,10.14% and 4.88%,97.5% and 87.1%,100%,11.59%,200 and 205
CC1(COc2ccc3c(c2)ncn3-c2ccc3cccc(N4CCC(N)CC4)c3n2)COC1 [CRENOLANIB],,27% and 33%,60% and 47%,2% and 4%,0% and 7%,4% and 9%,38% and 81%,97% and 95%,48% and 67%,

# Same assay, conditions: 12 h, 1 µM, compound concentration 1 uM
row,Compound,Population Pyknosed Nuclei (%)
1,O=C(O)CCC/C=C\CC1C(O)CC(O)C1/C=C/C(O)COc1cccc(Cl)c1 (stereo not given) [CLOPROSTENOL],15% and 25%
2,Cc1cc(C(C#N)c2ccc(Cl)cc2)c(Cl)cc1NC(=O)c1cc(I)cc(I)c1O (stereo not given) [CLOSANTEL],20% and 15.12%
3,CC1(COc2ccc3c(c2)ncn3-c2ccc3cccc(N4CCC(N)CC4)c3n2)COC1 [CRENOLANIB],12% and 18%

# Same assay, conditions: 12 h, 10 µM, compound concentration 10 uM
Compound,Population Apoptotic (%),Population Fragmented Nuclei (%),Population Healthy Nuclei (%),Population Hoechst High Intensity Objects (%),Population Membrane Permeable-Phenotype (%),Population Mitochondria Different-Phenotype (%),Population Mitotic Cells (%),Population Normal (%),Population Pyknosed Nuclei (%),Population Tubulin-Different-Phenotype (%)
C=CCN1C[C@H](C(=O)N(CCCN(C)C)C(=O)NCC)C[C@@H]2c3cccc4[nH]cc(c34)C[C@H]21 [CABERGOLINE],50% and 35%,25% and 44%,64% and 39%,3% and 5%,0% and 6%,11% and 10%,50% and 64%,96% and 94%,10% and 16%,46% and 53%
O=C(O)CCC/C=C\CC1C(O)CC(O)C1/C=C/C(O)COc1cccc(Cl)c1 (stereo not given) [CLOPROSTENOL],38% and 23%,23%,58% and 43%,12% and 4%,0% and 11%,4% and 9%,61% and 76%,87% and 95%,18% and 34%,31% and 53%
Cc1cc(C(C#N)c2ccc(Cl)cc2)c(Cl)cc1NC(=O)c1cc(I)cc(I)c1O (stereo not given) [CLOSANTEL],,14.05% and 6.49%,60.33% and 78.38%,0%,3.42% and 2.76%,8.22% and 6.21%,95.16% and 78.57%,100%,25.62% and 15.14%,12.33% and 14.48%
CC1(COc2ccc3c(c2)ncn3-c2ccc3cccc(N4CCC(N)CC4)c3n2)COC1 [CRENOLANIB],33% and 34%,21% and 29%,48% and 40%,4% and 13%,2% and 6%,6% and 9%,66% and 65%,95% and 86%,30%,43% and 48%

# Same assay, conditions: 12 h, 10 µM, compound concentration 10 uM
row,Compound,Total Cell Count
1,C=CCN1C[C@H](C(=O)N(CCCN(C)C)C(=O)NCC)C[C@@H]2c3cccc4[nH]cc(c34)C[C@H]21 [CABERGOLINE],248 and 178
2,O=C(O)CCC/C=C\CC1C(O)CC(O)C1/C=C/C(O)COc1cccc(Cl)c1 (stereo not given) [CLOPROSTENOL],212 and 105
3,Cc1cc(C(C#N)c2ccc(Cl)cc2)c(Cl)cc1NC(=O)c1cc(I)cc(I)c1O (stereo not given) [CLOSANTEL],242 and 185

# Same assay, conditions: 24 h, 1 µM, compound concentration 1 uM
Compound,Population Apoptotic (%),Population Fragmented Nuclei (%),Population Healthy Nuclei (%),Population Hoechst High Intensity Objects (%),Population Membrane Permeable-Phenotype (%),Population Mitochondria Different-Phenotype (%),Population Mitotic Cells (%),Population Normal (%),Population Pyknosed Nuclei (%),Population Tubulin-Different-Phenotype (%)
C=CCN1C[C@H](C(=O)N(CCCN(C)C)C(=O)NCC)C[C@@H]2c3cccc4[nH]cc(c34)C[C@H]21 [CABERGOLINE],68% and 44%,15% and 24%,74% and 46%,4% and 6%,1% and 3%,3%,31% and 55%,95% and 93%,10% and 29%,33% and 39%
O=C(O)CCC/C=C\CC1C(O)CC(O)C1/C=C/C(O)COc1cccc(Cl)c1 (stereo not given) [CLOPROSTENOL],41% and 18%,19% and 27%,62% and 49%,0% and 3%,1% and 7%,3% and 5%,58% and 81%,99% and 96%,18% and 23%,26% and 53%
Cc1cc(C(C#N)c2ccc(Cl)cc2)c(Cl)cc1NC(=O)c1cc(I)cc(I)c1O (stereo not given) [CLOSANTEL],11.76% and 28.57%,7.66% and 4.52%,77.03% and 88.44%,0%,1.17% and 0.57%,7.6% and 4.55%,88.24% and 71.43%,100%,15.32% and 7.04%,12.28% and 13.07%
CC1(COc2ccc3c(c2)ncn3-c2ccc3cccc(N4CCC(N)CC4)c3n2)COC1 [CRENOLANIB],92% and 50%,29% and 41%,60% and 48%,0% and 1%,0% and 4%,9%,,99% and 98%,9% and 10%,61% and 63%

# Same assay, conditions: 24 h, 1 µM, compound concentration 1 uM
row,Compound,Total Cell Count
1,C=CCN1C[C@H](C(=O)N(CCCN(C)C)C(=O)NCC)C[C@@H]2c3cccc4[nH]cc(c34)C[C@H]21 [CABERGOLINE],198 and 132
2,O=C(O)CCC/C=C\CC1C(O)CC(O)C1/C=C/C(O)COc1cccc(Cl)c1 (stereo not given) [CLOPROSTENOL],161 and 144
3,Cc1cc(C(C#N)c2ccc(Cl)cc2)c(Cl)cc1NC(=O)c1cc(I)cc(I)c1O (stereo not given) [CLOSANTEL],222 and 199

# Same assay, conditions: 24 h, 10 µM, compound concentration 10 uM
Compound,Population Apoptotic (%),Population Fragmented Nuclei (%),Population Healthy Nuclei (%),Population Hoechst High Intensity Objects (%),Population Membrane Permeable-Phenotype (%),Population Mitochondria Different-Phenotype (%),Population Mitotic Cells (%),Population Normal (%),Population Pyknosed Nuclei (%),Population Tubulin-Different-Phenotype (%)
C=CCN1C[C@H](C(=O)N(CCCN(C)C)C(=O)NCC)C[C@@H]2c3cccc4[nH]cc(c34)C[C@H]21 [CABERGOLINE],73% and 43%,28% and 43%,65% and 46%,1% and 10%,0% and 2%,7% and 5%,26% and 56%,98% and 89%,5% and 9%,44% and 53%
O=C(O)CCC/C=C\CC1C(O)CC(O)C1/C=C/C(O)COc1cccc(Cl)c1 (stereo not given) [CLOPROSTENOL],41% and 59%,24% and 28%,57% and 50%,12% and 3%,2% and 7%,3%,58% and 40%,87% and 96%,18% and 21%,24% and 57%
Cc1cc(C(C#N)c2ccc(Cl)cc2)c(Cl)cc1NC(=O)c1cc(I)cc(I)c1O (stereo not given) [CLOSANTEL],10.53% and 22.73%,9.54% and 3.72%,74.69% and 84.57%,0%,2.22% and 2.52%,3.89% and 5.03%,89.47% and 77.27%,100%,15.77% and 11.7%,12.78% and 13.84%
CC1(COc2ccc3c(c2)ncn3-c2ccc3cccc(N4CCC(N)CC4)c3n2)COC1 [CRENOLANIB],36% and 34%,23% and 25%,51% and 46%,16% and 17%,0% and 6%,8% and 6%,63% and 65%,83% and 82%,24% and 28%,23% and 38%

# Same assay, conditions: 24 h, 10 µM, compound concentration 10 uM
row,Compound,Total Cell Count
1,C=CCN1C[C@H](C(=O)N(CCCN(C)C)C(=O)NCC)C[C@@H]2c3cccc4[nH]cc(c34)C[C@H]21 [CABERGOLINE],274 and 181
2,O=C(O)CCC/C=C\CC1C(O)CC(O)C1/C=C/C(O)COc1cccc(Cl)c1 (stereo not given) [CLOPROSTENOL],218 and 107
3,Cc1cc(C(C#N)c2ccc(Cl)cc2)c(Cl)cc1NC(=O)c1cc(I)cc(I)c1O (stereo not given) [CLOSANTEL],241 and 188

# Same assay, conditions: 48 h, 1 µM, compound concentration 1 uM
Compound,Population Apoptotic (%),Population Fragmented Nuclei (%),Population Healthy Nuclei (%),Population Hoechst High Intensity Objects (%),Population Membrane Permeable-Phenotype (%),Population Mitochondria Different-Phenotype (%),Population Mitotic Cells (%),Population Normal (%),Population Pyknosed Nuclei (%),Population Tubulin-Different-Phenotype (%)
C=CCN1C[C@H](C(=O)N(CCCN(C)C)C(=O)NCC)C[C@@H]2c3cccc4[nH]cc(c34)C[C@H]21 [CABERGOLINE],56% and 58%,15% and 24%,75% and 54%,5% and 7%,0% and 6%,6% and 1%,43% and 41%,94% and 92%,8% and 21%,34% and 33%
O=C(O)CCC/C=C\CC1C(O)CC(O)C1/C=C/C(O)COc1cccc(Cl)c1 (stereo not given) [CLOPROSTENOL],65% and 36%,21% and 37%,59% and 43%,2% and 3%,2% and 12%,2% and 10%,34% and 64%,97% and 96%,19% and 18%,25% and 63%
Cc1cc(C(C#N)c2ccc(Cl)cc2)c(Cl)cc1NC(=O)c1cc(I)cc(I)c1O (stereo not given) [CLOSANTEL],35.29% and 17.65%,10.13% and 6.91%,82.38% and 85.25%,0%,1.07% and 1.62%,,64.71% and 82.35%,100%,7.49% and 7.83%,8.02% and 14.05%
CC1(COc2ccc3c(c2)ncn3-c2ccc3cccc(N4CCC(N)CC4)c3n2)COC1 [CRENOLANIB],,32% and 44%,60% and 44%,1% and 0%,0% and 5%,8% and 7%,,98% and 99%,7% and 12%,55% and 74%

# Same assay, conditions: 48 h, 1 µM, compound concentration 1 uM
row,Compound,Total Cell Count
1,C=CCN1C[C@H](C(=O)N(CCCN(C)C)C(=O)NCC)C[C@@H]2c3cccc4[nH]cc(c34)C[C@H]21 [CABERGOLINE],189 and 156
2,O=C(O)CCC/C=C\CC1C(O)CC(O)C1/C=C/C(O)COc1cccc(Cl)c1 (stereo not given) [CLOPROSTENOL],156 and 137
3,Cc1cc(C(C#N)c2ccc(Cl)cc2)c(Cl)cc1NC(=O)c1cc(I)cc(I)c1O (stereo not given) [CLOSANTEL],227 and 217

# Same assay, conditions: 48 h, 10 µM, compound concentration 10 uM
Compound,Population Apoptotic (%),Population Fragmented Nuclei (%),Population Healthy Nuclei (%),Population Hoechst High Intensity Objects (%),Population Membrane Permeable-Phenotype (%),Population Mitochondria Different-Phenotype (%),Population Mitotic Cells (%),Population Normal (%),Population Pyknosed Nuclei (%),Population Tubulin-Different-Phenotype (%)
C=CCN1C[C@H](C(=O)N(CCCN(C)C)C(=O)NCC)C[C@@H]2c3cccc4[nH]cc(c34)C[C@H]21 [CABERGOLINE],72% and 46%,24% and 52%,68% and 37%,4% and 5%,1% and 6%,4% and 11%,27% and 53%,95% and 94%,6% and 9%,46% and 44%
O=C(O)CCC/C=C\CC1C(O)CC(O)C1/C=C/C(O)COc1cccc(Cl)c1 (stereo not given) [CLOPROSTENOL],46% and 55%,25% and 41%,57% and 49%,13% and 8%,0% and 4%,2% and 4%,53% and 44%,86% and 91%,16% and 9%,30% and 61%
Cc1cc(C(C#N)c2ccc(Cl)cc2)c(Cl)cc1NC(=O)c1cc(I)cc(I)c1O (stereo not given) [CLOSANTEL],33.33% and 66.67%,6.69% and 4.66%,88.85% and 92.23%,0%,0.84% and 3.93%,12.13% and 3.93%,66.67% and 33.33%,100%,4.46% and 3.11%,5.02% and 12.36%
CC1(COc2ccc3c(c2)ncn3-c2ccc3cccc(N4CCC(N)CC4)c3n2)COC1 [CRENOLANIB],42% and 37%,16% and 23%,62% and 42%,24% and 21%,1%,6%,57% and 62%,75% and 78%,21% and 33%,23% and 27%

# Same assay, conditions: 48 h, 10 µM, compound concentration 10 uM
row,Compound,Total Cell Count
1,C=CCN1C[C@H](C(=O)N(CCCN(C)C)C(=O)NCC)C[C@@H]2c3cccc4[nH]cc(c34)C[C@H]21 [CABERGOLINE],282 and 170
2,O=C(O)CCC/C=C\CC1C(O)CC(O)C1/C=C/C(O)COc1cccc(Cl)c1 (stereo not given) [CLOPROSTENOL],205 and 108
3,Cc1cc(C(C#N)c2ccc(Cl)cc2)c(Cl)cc1NC(=O)c1cc(I)cc(I)c1O (stereo not given) [CLOSANTEL],269 and 193
